From PubChem BioAssay
M1 antagonist = blocks the rat M1 muscarinic receptor response to acetylcholine; P08482; CHO-M1 cells, Fluo-4 calcium, ACh EC80 antagonist mode; active compounds read low; B-score at 10 µM; hit rate 3.4% among 64,000;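 active = calcium fluorescence response, raw or row-and-column corrected B-score, differing from the plate sample mean either way at a set confidence level, mostly lower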
Target sequence (P08482 whole entry, looked up): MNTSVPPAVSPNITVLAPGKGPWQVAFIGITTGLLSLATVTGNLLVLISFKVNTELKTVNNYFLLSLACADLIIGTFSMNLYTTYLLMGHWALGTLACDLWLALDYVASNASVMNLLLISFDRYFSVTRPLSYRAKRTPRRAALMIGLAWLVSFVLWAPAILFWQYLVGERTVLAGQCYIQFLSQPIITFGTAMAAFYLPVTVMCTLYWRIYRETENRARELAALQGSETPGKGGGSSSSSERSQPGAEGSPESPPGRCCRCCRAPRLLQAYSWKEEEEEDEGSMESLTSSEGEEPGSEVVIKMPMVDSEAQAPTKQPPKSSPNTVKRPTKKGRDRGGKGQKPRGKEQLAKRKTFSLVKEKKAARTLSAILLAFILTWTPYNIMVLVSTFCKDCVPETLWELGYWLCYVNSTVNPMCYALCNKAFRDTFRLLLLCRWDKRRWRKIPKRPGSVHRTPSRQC
M1 ag = activates the M1 muscarinic receptor. CHO-M1 cells, Fluo-4 calcium fluorescence, agonist mode; active compounds read high. B-score at 10 µM. hit rate 3% among 64,000. AID 626;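 active = fluorescence rise, raw or as B-score row- and column-corrected plate score, outside the 99.7% band of its plate's samples, either direction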
D1 mod = allosterically modulates the human D1 dopamine receptor; HEK293 D1, CRE-luciferase, dopamine EC30 potentiation; actives deviate in either direction; AID 641; B-score at 10 µM; P21728; hit rate 5.9% among 58,000;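 active = luminescence count or its row- and column-corrected plate score outside the 99.7% band of the plate's sample wells, on either side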
S1P1 ag-PAM = activates or potentiates agonism at human S1P1 receptor | P21453 | S1P1 CRE-bla cells, forskolin, beta-lactamase FRET, potentiator mode; S1P1 agonist co-added at EC20, 2 nM; 100% = saturating reference agonist, 0% = basal | activation, % at 9.5 µM | hit rate 0.57% among 56,000;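 active = activation above a cutoff set at the mean activation of all tested compounds plus 3 SD, cut at about 54% in these data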;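 note: forskolin at 4 µM as EC80 and the EC20 agonist is SEW2871; 100% = SEW2871 at its EC100 plus forskolin at EC80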
S1P3 agonist = activates the human S1P3 receptor | Q99500 | S1P3 NFAT-BLA reporter cells, agonism, FRET ratio; relative to 1 µM S1P, basal subtracted | activation, % at 4.5 µM | hit rate 0.1% among 60,000 | AID 373;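 active = activation above the screen-wide mean plus 3 SD, cut at about 4.5% in these data, passing the limit was not always enough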
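Material: Human S1P3 NFAT-BLA reporter CHO cells | Incubation: Overnight plating, 4 h compound 37 °C, 2 h substrate RT | Signal: FRET β-lactamase substrate fluorescence, excitation 405 nm, 460/535 nm emission ratio, background-subtracted | Compound: 4.5 µM final, single dose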
M1 ag confirm = rat M1 muscarinic agonism, confirmation; CHO-M1 cells, Fluo-4 calcium fluorescence, agonist mode; actives lie on both sides; hit rate 19% among 1,700; shares compounds with M1 ag; AID 1488; fluorescence change (max-min) at 10 µM;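 active = fluorescence change differs from the solvent-only DMSO control mean at a set confidence level in both duplicate runs; inconclusive = differs from solvent-only control mean in just one of two runs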;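 note: an EC20 dose of acetylcholine follows compound addition during the same imaging run; raw fluorescence intensity difference in instrument units with no normalization to controls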
M4 agonist ctr = counter-screen for M1 agonists: activity at rat M4 receptor; fluorescence change (max-min) at 10 µM; AID 1741; shares compounds with M1 ag; CHO M4/Gqi5 cells, Fluo-4 calcium fluorescence, agonist mode; actives lie on both sides; hit rate 9% among 1,700;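 active = fluorescence change differing from the plate's solvent-only control wells at 99.7% confidence in both duplicates, whether higher or lower; inconclusive = differs from solvent controls in only one of two duplicates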
Numbers without * were called inactive; ? = inconclusive; . = no result given. An excerpt weighted towards active compounds, which were near 11% of everything screened.

SMILES	M1 antagonist	M1 ag	D1 mod	S1P1 ag-PAM	S1P3 agonist	M1 ag confirm	M4 agonist ctr
OCCCc1nc2n(n1)C(c1ccccc1Cl)C=C(c1cccs1)N2 (centres undefined)	0.36	33*	0.0074	23	-1	206*	197*
Cc1ccc(N2CCn3c2nc2c3c(=O)n(CCc3ccccc3)c(=O)n2C)cc1	0.31	-0.44	-0.72	15	0	.	.
CCOC(=O)N1CCN(CC(O)COc2ccccc2C(C)CC)CC1 (centres undefined)	-0.35	-0.48	-0.079	-25	0	.	.
Cn1c(C(=O)NC2CCCC2)cc2c(=O)n(C)c3ccccc3c21	0.4	4.1*	-0.57	-24	1	-39*	-50
Cn1nc(C(=O)N2CCN(S(=O)(=O)c3ccccc3)CC2)c2ccccc2c1=O	-0.3	-0.07	-0.09	-4	-1	.	.
CC(=Nc1ccc2c(c1)nc(CO)n2C)C1=C(O)CC(C)(C)CC1=O	-0.13	0.27	1.4	-12	-1	.	.
CC(C)C(c1nnnn1C1CCCCC1)N1CCN(c2ncccn2)CC1 (centres undefined)	0.064	4.4*	-0.61	8	-1	-14	-33
COc1ccc(Cn2nnnc2C(C(C)C)N(Cc2ccco2)Cc2cccs2)cc1 (centres undefined)	-0.13	3.2*	0.83	48	-2	-6.4	?
COC(=O)C(C(=O)OC)C(C(C)C)C(C(=O)OC)C(=O)OC	0.0079	1.1	0.56	.	.	.	.
O=C(c1ccco1)N1CCN(c2ncnc3c2oc2ccccc23)CC1	-1.3	14*	.	14	0	-13	-26
Clc1ccc(CSc2nnc(-c3ccccn3)n2Cc2ccco2)c(Cl)c1	0.94	0.17	-1.3	.	.	.	.
O=C(Nc1ccccc1)NC1(C(=O)NCCCN2CCOCC2)CCCCC1	1.1	4*	0.16	15	-1	?	-58
CCOCCn1c(=O)c2c(nc3n2CCN3c2ccc(CC)cc2)n(C)c1=O	0.52	0.37	-0.84	-12	-1	.	.
CCOC(=O)C1CCCN(C(=O)c2ccco2)C1 (centres undefined)	-0.69	-1.6	-0.11	-3	0	.	.
Cc1cc(-n2c(C)cc(C(=O)COc3ccc4ccc(=O)oc4c3)c2C)no1	-0.25	6.2*	-1	16	-1	?	-40
CN1CC=C2C(C#N)=C(N)C(C#N)(C#N)C(Cc3ccccc3)C2C1 (centres undefined)	-0.7	30*	-0.7	-4	0	98*	63
Cc1ccc(-c2cnc(N)n2C)cc1C	-1.9	0.51	-3.7	36	1	.	.
CCOn1c(=O)c(-c2ccc(OC)cc2)[n+]([O-])c2ccccc21	-0.89	5.2*	0.4	-6	1	?	-92
CC(C)c1cc(=O)oc2c3c4c(cc12)CCCN4CCC3	-0.15	106*	0.66	-18	0	612*	614*
Cn1c(=O)n(Cc2ccccc2)c(=O)c2c1nc(NCC1CCCO1)n2Cc1ccccc1 (centres undefined)	-0.41	-0.092	0.95	2	-3	.	.
CSC(=O)CC(=O)NC(=O)c1ccccc1	-0.62	-0.71	-0.17	4	0	.	.
CC(=O)Nc1ccccc1OCC(=O)c1cc(C)n(Cc2cccs2)c1C	-2.4	3.1*	.	110*	-2	22	-33
Cc1nn(Cc2ccc(Cl)cc2)c(C)c1NC(=O)C1CC=CCC1C(=O)O (centres undefined)	0.0036	-0.56	-1.1	-5	0	.	.
O=C(c1cnc(N2CCN(c3ncccn3)CC2)c2ccccc12)N1CCN(c2ncccn2)CC1	-1.2	11*	-0.34	2	0	-14	-28
CCN1CCN(C(=O)C2CCN(C(=O)c3cc4sccc4n3CC)CC2)CC1	0.13	-0.15	1.1	-22	1	.	.
SMILES	M1 antagonist	M1 ag	D1 mod	S1P1 ag-PAM	S1P3 agonist	M1 ag confirm	M4 agonist ctr
CC1(c2ccc3noc(-c4ccccc4)c3c2)OCCO1	0.27	-0.02	3	-16	0	.	.
CN1CCc2c(sc3nc(SCC(N)=O)n(-c4ccccc4)c(=O)c23)C1	-0.07	-0.16	0.65	.	.	.	.
O=C(CN1CCC(O)(c2ccc3c(c2)OCO3)CC1)OC1CCCCC1	-0.22	0.34	-0.095	4	0	.	.
CCCn1c(=O)c2ccccc2n2c(SCc3cc(=O)n4ccsc4n3)nnc12	-0.18	0.049	2.5	-9	0	.	.
CCN1CCN(C(=O)C2CCN(Cc3nc(-c4ccc(Cl)cc4)oc3C)CC2)CC1	1.1	0.69	-0.28	13	-1	.	.
Cc1cc(C)n2nc(SCC(=O)N(C)Cc3ccccc3)nc2n1	1	2.1*	.	-44	0	-18	?
COc1ccc2c(c1OC)C(=O)N1c3ccccc3C(=O)N(c3ccccc3)C21 (centres undefined)	-1.3	13*	.	-5	-5	?	-37
CC1CN(c2nc3ccccc3nc2C(C#N)C(=O)OC2CCCCC2)CC(C)O1 (centres undefined)	-0.11	38*	0.01	36	-1	?	-35
Cn1nc(-c2ccc(Cl)cc2)c2cc(C(=O)NCCCN3CCCC3)sc21	-1.7	-0.6	-1.4	-53	0	.	.
Cc1ccc(S(=O)(=O)N2CCN(S(C)(=O)=O)C2c2ccccc2)cc1 (centres undefined)	0.084	2.7*	-0.88	-11	-1	-41*	?
Cc1cc(C(=O)CSc2nnc(-c3ccco3)o2)c(C)n1-c1ccc2c(c1)OCCO2	-0.29	12*	.	62*	0	?	-44
CC1=CCC(C(=O)O)C(C(=O)O)C1 (centres undefined)	0.29	-2.5e-05	0.54	.	.	.	.
COc1ccc(CNC(=O)c2csnn2)cc1	0.1	0.43	0.81	1	-1	.	.
CC1(C)Cc2noc(N)c2C(C)(C)N1O	0.012	-0.4	-0.89	11	-1	.	.
CC(C)OCCCn1c(=N)c(C(N)=S)cc2c(=O)n3ccccc3nc21	-0.95	4*	.	-9	-3	-11	?
N=c1oc2c3c4c(cc2cc1C(=O)Nc1ccccc1)CCCN4CCC3	-15*	221*	.	49	0	3358*	2806*
O=c1oc2c3c4c(cc2c(C(F)(F)F)c1CCN1CCOCC1)CCCN4CCC3	-2.9*	277*	.	6	-4	1525*	1404*
COC(=O)C(NC=O)C(O)(Cc1ccccc1)C(F)(F)F (centres undefined)	-0.26	0.77	.	1	0	.	.
O=C(COC(=O)Cn1cnc2ccccc21)NCCC1=CCCCC1	-0.13	0.32	-0.29	-12	-1	.	.
COc1ccc(N(C)S(=O)(=O)c2cccc(C(=O)NC3=NCCS3)c2)cc1	-0.008	0.18	-1.1	.	.	.	.
CCOc1cc(-c2nc3ccccn3c2NCC2CCCO2)ccc1O (centres undefined)	-1.8*	10*	-4.1*	-6	-1	-4.3	-10
